PG9 binder: binds the HIV-1 gp120 antibody PG9 | inhibition, % at 6.7 µM | TR-FRET gp120-PG9 antibody binding | 360,000 tested, 0.43% active; in the data active = inhibition above about 8.5%
MC4R antagonist: blocks human MC4R cAMP signaling. P32245. MC4R-expressing cells, MTII-stimulated cAMP, LANCE TR-FRET. inhibition, % at 6.5 µM. 360,000 tested, 0.48% active;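 active = inhibition above its plate's cutoff, the mean of tested wells on that plate plus 3 SD, cut at about 29% in these data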
Target sequence (P32245 whole entry, looked up): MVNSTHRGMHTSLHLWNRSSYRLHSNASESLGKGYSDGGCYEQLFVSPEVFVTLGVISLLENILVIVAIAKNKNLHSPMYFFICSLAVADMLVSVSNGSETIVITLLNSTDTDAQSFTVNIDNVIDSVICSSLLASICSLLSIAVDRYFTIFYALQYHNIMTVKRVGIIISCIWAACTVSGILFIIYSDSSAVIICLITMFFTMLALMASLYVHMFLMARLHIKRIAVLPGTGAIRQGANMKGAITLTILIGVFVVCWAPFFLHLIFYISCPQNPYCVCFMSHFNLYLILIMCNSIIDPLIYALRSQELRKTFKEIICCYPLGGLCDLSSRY
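Test system: U2OS cells stably expressing human melanocortin 4 receptor (MC4R); also added: Melanotan II challenge; compound: 6.5 µM single dose; timing: 30-min compound preincubation, 1-h Melanotan II challenge, 1-h detection, room temperature; signal: Eu-cAMP/anti-cAMP TR-FRET, emission 671 nm; repeats: one well per compound, no replicates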
NR2E3 ag-1: activates human photoreceptor nuclear receptor NR2E3 | Q9Y5X4 | GST-NR2E3/biotin-RetCOR TR-FRET, 1536-well | inhibition of corepressor binding, % at 4.78 µM | 320,000 tested, 0.12% active;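 active = percent inhibition above the cutoff of mean plus 3 SD of all tested compounds, set per screening campaign, cut at about 20% in these data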
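Material: NR2E3–RetCOR corepressor complex / Amount: 1.35 nM GST-NR2E3 / Medium: Tris pH 7.5 / Compound: single nominal compound dose of 4.8 µM / Incubation: 5 h at 4 °C / Technique: TR-FRET, Eu(K)-anti-GST donor, streptavidin-D2 acceptor, ex 340, em 617/671 nm / Read-out basis: percent loss of FRET ratio relative to control wells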
MC4R barr agon: agonists of human melanocortin 4 receptor (MC4R) beta-arrestin; AID 540308; P32245; activation, % at 8.9 µM; U2OS MC4R beta-arrestin complementation, luminescence; percent of melanotan II response, DMSO zero; 360,000 tested, 0.98% active;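 active = activation above a per-plate cutoff, the mean activation of sample wells on that plate plus 3 SD, cut at about 8% in these data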
NR2E3 ag-2: human photoreceptor-specific nuclear receptor agonism | 360,000 tested, 0.35% active | Q9Y5X4 | CHO-S Gal4-NCOR/VP16-NR2E3 two-hybrid, luciferase | AID 602229 | inhibition of corepressor binding, % at 3.98 µM;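 active = inhibition above the mean of all tested compounds plus 3 SD, cut at about 70% in these data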;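 also: higher means lower luciferase signal from less NR2E3 corepressor binding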
Rev-erbA mod: modulators of human Rev-erb alpha DNA binding. P20393. Rev-erbα–FITC-DNA binding, fluorescence polarization, 90 min. activity, % at 10 µM. 370,000 tested, 0.79% active;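 active = activity above about 14%, limit read from the data; passing the limit was not always enough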
NR1D1 mod conf: confirmation of modulators of human Rev-erb alpha DNA binding. shares compounds with Rev-erbA mod. Rev-erb alpha FITC-DNA binding, fluorescence polarization, 90 min. activation, % at 25 µM. 3,000 tested, 61% active. AID 1259319;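 active = activation at or above a set limit, or at least 3 SD above the negative control mean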
RORg counter: affects RORgamma DNA binding in a Rev-erb alpha counter-screen. 910 tested, 8% active. AID 1259320. IC50, µM. shares compounds with Rev-erbA mod. purified RORgamma protein-FITC-DNA binding, fluorescence polarization;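 active = Compounds whose fitted half-maximal concentration for disrupting protein-DNA binding is below 10 micromolar; the record names Rev-erb in its text, so the target is in doubt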
Hits are given with their value. Compounds with a hit are over-represented: about 2.7% of the library has one in this group of screens.

Screening CC(=O)C1=C(C)NC(=O)NC1/C=C/c1ccccc1 (centres undefined) returned PG9 binder inactive, MC4R antagonist inactive, NR2E3 ag-1 inactive, MC4R barr agon inactive, NR2E3 ag-2 inactive and Rev-erbA mod inactive.
S=C(NC1CC1)SCc1ccco1 was read as PG9 binder inactive, MC4R antagonist inactive, NR2E3 ag-1 inactive, MC4R barr agon inactive, NR2E3 ag-2 inactive and Rev-erbA mod inactive.
`COc1cccc(-c2nc(NC3CCCC3)c3ccccc3n2)c1O` gave PG9 binder inactive, MC4R antagonist inactive, NR2E3 ag-1 inactive, MC4R barr agon inactive, NR2E3 ag-2 inactive and Rev-erbA mod inactive.
Screening Cc1ccc(NP(=O)(c2ccc(N(C)C)cc2NC(=O)c2cccs2)N2CCOCC2)cc1 (centres undefined) returned PG9 binder inactive, MC4R antagonist inactive, NR2E3 ag-1 inactive, MC4R barr agon inactive, NR2E3 ag-2 inactive, Rev-erbA mod 24.0 and NR1D1 mod conf inactive.
CCN(CC)c1ccc(C=Nc2cccc(S(=O)(=O)N3CCOCC3)c2)c(O)c1 was read as PG9 binder inactive, MC4R antagonist inactive, MC4R barr agon inactive, NR2E3 ag-2 inactive and Rev-erbA mod inactive.
Screening O=C1CCC(=O)N1c1cccc(OS(=O)(=O)c2ccccc2)c1 returned PG9 binder inactive, MC4R antagonist inactive, NR2E3 ag-1 inactive, MC4R barr agon inactive, NR2E3 ag-2 inactive and Rev-erbA mod inactive.
For Cc1cc(C(F)(F)F)c2c(N)c(C(=O)Nc3cc(C)on3)sc2n1 the results were PG9 binder inactive, MC4R antagonist inactive, NR2E3 ag-1 inactive, MC4R barr agon inactive, NR2E3 ag-2 inactive, Rev-erbA mod 86, NR1D1 mod conf 60 and RORg counter inactive.
For O=C(Cn1cc(C(F)(F)F)cc(Cl)c1=O)Nc1cccc(Cl)c1 the results were PG9 binder inactive, MC4R antagonist inactive, NR2E3 ag-1 inactive, MC4R barr agon inactive, NR2E3 ag-2 inactive and Rev-erbA mod inactive.
For COc1ccc(C(=O)N2CCN(Cc3ccccc3[N+](=O)[O-])CC2)cc1 the results were PG9 binder inactive, MC4R antagonist inactive, NR2E3 ag-1 inactive, MC4R barr agon inactive, NR2E3 ag-2 inactive and Rev-erbA mod inactive.
For Cc1cc(/C=N/n2cnnc2)c(C)n1-c1ccc(Cl)cc1 the results were PG9 binder inactive, MC4R antagonist inactive, NR2E3 ag-1 inactive, MC4R barr agon inactive, NR2E3 ag-2 inactive and Rev-erbA mod inactive.
`COc1cc2sc3ccc(C#Cc4ccccn4)cc3c(=O)c2cc1OC` gave PG9 binder inactive, MC4R antagonist inactive, NR2E3 ag-1 inactive, MC4R barr agon inactive, NR2E3 ag-2 inactive, Rev-erbA mod 26.5 and NR1D1 mod conf 27.1.
Screening O=c1[nH]cnc2c1sc1nc(-c3ccccc3)c3c(c12)CCCC3 returned PG9 binder inactive, MC4R antagonist inactive, NR2E3 ag-1 inactive, MC4R barr agon inactive, NR2E3 ag-2 inactive, Rev-erbA mod 18.4 and NR1D1 mod conf inactive.
Screening O=C(Cc1cccc2ccccc12)NCC(=O)N1CCN(CC(=O)Nc2ccc(F)cc2)CC1 returned PG9 binder inactive, MC4R antagonist inactive, MC4R barr agon inactive, NR2E3 ag-2 inactive and Rev-erbA mod inactive.
Screening Cc1cccc(C(=O)Nc2cccc(C(=O)N/N=C/c3ccc4c(c3)OCO4)c2)c1 returned PG9 binder inactive, MC4R antagonist inactive, NR2E3 ag-1 inactive, MC4R barr agon inactive, NR2E3 ag-2 inactive and Rev-erbA mod inactive.
`CCc1ccc(NC(=O)c2sc3nc(C)nc(N4CCN(c5ccccn5)CC4)c3c2C)cc1` gave PG9 binder inactive, MC4R antagonist inactive, NR2E3 ag-1 inactive, MC4R barr agon inactive, NR2E3 ag-2 inactive, Rev-erbA mod 28 and NR1D1 mod conf 21.
For Cc1ccc(NC(=O)CSc2nnc(-c3ccccn3)n2N)c(Br)c1 the results were PG9 binder inactive, MC4R antagonist inactive, NR2E3 ag-1 inactive, MC4R barr agon inactive, NR2E3 ag-2 inactive and Rev-erbA mod inactive.
`COc1ccc(-c2sc3cc4c(cc3c2C#Cc2cncn2C)OCO4)cc1` gave PG9 binder inactive, MC4R antagonist inactive, MC4R barr agon inactive, NR2E3 ag-2 inactive and Rev-erbA mod inactive.
Screening COc1cccc(CC(=O)Nc2sc3c(c2C(N)=O)CCCC3)c1 returned PG9 binder inactive, MC4R antagonist inactive, NR2E3 ag-1 inactive, MC4R barr agon inactive, NR2E3 ag-2 inactive, Rev-erbA mod 29.4 and NR1D1 mod conf inactive.
Cc1c(/C(O)=C2\C(=O)C(=O)N(CCN(C)C)C2c2cccs2)cnn1-c1ccccc1 (centres undefined) was read as PG9 binder inactive, MC4R antagonist inactive, NR2E3 ag-1 inactive, MC4R barr agon inactive, NR2E3 ag-2 inactive, Rev-erbA mod 19 and NR1D1 mod conf 27.
`COc1ccc(-c2cnc3c(NC=O)cc(-c4ccc(F)cc4)cn23)cc1OC` gave PG9 binder inactive, MC4R antagonist inactive, MC4R barr agon inactive, NR2E3 ag-2 inactive and Rev-erbA mod inactive.
For Cc1nc2c(C)cccc2cc1C(=O)N/N=C/c1ccc(O)cc1 the results were PG9 binder inactive, MC4R antagonist inactive, NR2E3 ag-1 inactive, MC4R barr agon inactive, NR2E3 ag-2 inactive and Rev-erbA mod inactive.
For CN(/N=C/c1cccnc1)c1cnn(-c2ccc(F)c(Cl)c2)c(=O)c1Cl the results were PG9 binder inactive, MC4R antagonist inactive, NR2E3 ag-1 inactive, MC4R barr agon inactive, NR2E3 ag-2 inactive, Rev-erbA mod 26 and NR1D1 mod conf inactive.
COc1ccc(C2CC(c3ccc(Cl)c(Cl)c3)Nc3nc(N)nn32)cc1 (centres undefined) was read as PG9 binder inactive, MC4R antagonist inactive, NR2E3 ag-1 inactive, MC4R barr agon inactive, NR2E3 ag-2 inactive, Rev-erbA mod 31.4 and NR1D1 mod conf 16.6.
Screening c1ccc(CN2CCN(c3ncnc4c3[nH]c3ccccc34)CC2)cc1 returned PG9 binder inactive, MC4R antagonist inactive, NR2E3 ag-1 inactive, MC4R barr agon inactive, NR2E3 ag-2 inactive and Rev-erbA mod inactive.
CCn1c(-c2nn(-c3ccc(C)cc3)ccc2=O)n[nH]c1=S was read as PG9 binder inactive, MC4R antagonist inactive, NR2E3 ag-1 inactive, MC4R barr agon inactive, NR2E3 ag-2 inactive and Rev-erbA mod inactive.
For CC1(C(=O)NS(=O)(=O)c2cccc(C#N)c2)CCN1C(=O)C1(c2ccc(Cl)cc2)CC1 (centres undefined) the results were PG9 binder inactive, MC4R antagonist inactive, MC4R barr agon inactive, NR2E3 ag-2 inactive and Rev-erbA mod inactive.

From PubChem
